Experiment [1] is filed under the species Homo sapiens. Briefly: Inhibition of deubiquitinase in HEK293T cells expressing N-terminal HA-tagged ubiquitin assessed as stabilization of HMW-Ub proteins by measuring half life at 500 uM after 2 hrs by Western blot analysis. Format: cell-based. For orientation: Immunoblotting shows a protein as a band on a membrane.
Experiment [2] is described as follows: Inhibition of deubiquitinase in COS1 cells expressing N-terminal HA-tagged ubiquitin assessed as stabilization of HMW-Ub proteins by Western blot analysis. Type of experiment: cell-based, Chlorocebus aethiops. A digest of the protocol: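 HMW-Ub decomposition followed in lysates of Cos-1 cells expressing HA-Ub; EC50 from inhibition of HMW-Ub loss; mean ± s.e.m. of at least 3 independent experiments.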

Experiment [3] can be described thus: Inhibition of deubiquitinase in HEK293T cells expressing N-terminal HA-tagged ubiquitin assessed as stabilization of HMW-Ub proteins after 2 hrs by Western blot analysis. Type of experiment: cell-based, Homo sapiens.
The species named for experiment [4] is Homo sapiens. Nature of the experiment: Inhibition of deubiquitinase in HEK293T cells expressing N-terminal HA-tagged ubiquitin assessed as stabilization of HMW-Ub proteins at 100 uM after 2 hrs by Western blot analysis. Type of experiment: cell-based.
A further experiment deals with T1, Papain (Carica papaya) (UniProt P00784).
T1 sequence (whole entry): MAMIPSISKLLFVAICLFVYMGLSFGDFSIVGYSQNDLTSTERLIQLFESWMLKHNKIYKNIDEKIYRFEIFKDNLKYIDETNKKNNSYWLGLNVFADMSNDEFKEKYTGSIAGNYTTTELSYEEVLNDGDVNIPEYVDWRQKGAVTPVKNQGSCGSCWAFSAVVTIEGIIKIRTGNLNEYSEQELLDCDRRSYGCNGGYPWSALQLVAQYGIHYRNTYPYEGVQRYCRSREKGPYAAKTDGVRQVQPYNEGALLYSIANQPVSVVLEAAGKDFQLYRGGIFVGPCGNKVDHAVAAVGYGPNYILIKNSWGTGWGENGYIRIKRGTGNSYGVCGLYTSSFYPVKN
Briefly: Inhibition of papaya papain at 100 uM using Z-Arg-AMC as substrate preincubated for 30 mins followed by substrate addition by fluorescence assay. A digest of the protocol: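 Enzyme (papain or ficin) preincubated 30 min with inhibitor at 100 μM, then Z-Arg-AMC substrate added at 300 μM; AMC release followed.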

The nature of experiment [5]: Inhibition of deubiquitinase in HEK293T cells assessed as stabilization of K48-linked HMW-Ub protein by Western blot analysis. Format: cell-based, Homo sapiens.
The next experiment deals with K562. Briefly: Inhibition of deubiquitinase in human K562 cells assessed as accumulation of K48-linked HMW-Ub protein at 50 uM measured after 2 hrs by Western blot analysis. Type of experiment: cell-based. A digest of the protocol: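 K562 cells exposed to compound at 50 μM for 2 h; K48-linked ubiquitin accumulation read by immunoblotting.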
The target of experiment [6] is 26S proteasome (Homo sapiens) (UniProt Q99460+P49721+P20618+P28074+P28062+P28065+P28072+O00487+P25786+P25787+P25788+P25789+P28066+P60900+O14818+Q8TAA3+P40306+A5LHX3+P49720+P28070+Q99436+Q16186+P35998+P62191+P43686+P62333+P17980+P62195+Q13200+O43242+O00232+O00231+Q15008+P51665+Q9UNM6+P55036+P48556+P60896). Briefly: Inhibition of 26S proteasome in HEK293T cells expressing GFP-fused Ub G76V mutant assessed as increase in GFP fluorescence. Format: cell-based. The method in brief: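 HEK 293T cells expressing G76V Ub-GFP, a fusion uncleavable by DUBs that reports ubiquitin-proteasome flux, treated with compound. GFP fluorescence was the read-out, with bortezomib as proteasome-inhibitor reference.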

Experiment [7] addresses Ubiquitin carboxyl-terminal hydrolase 7 (Homo sapiens) (UniProt Q93009). Briefly: Inhibition of recombinant His6-tagged USP7 catalytic domain (unknown origin) assessed as association constant using Ub-AMC as substrate by fluorescence assay.
A further experiment relates to Ficin (Ficus carica). Briefly: Inhibition of fig ficin at 100 uM using Z-Arg-AMC as substrate preincubated for 30 mins followed by substrate addition by fluorescence assay.
The target of experiment [8] is Ubiquitin carboxyl-terminal hydrolase 9X (Homo sapiens) (UniProt Q93008). Nature of the experiment: Inhibition of USP9x in human K562 cells assessed as decrease in Bcr-Abl expression at 50 uM measured after 2 hrs by Western blot analysis. Type of experiment: cell-based. A digest of the protocol: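 K562 cells treated with 50 μM compound for 2 h. Lysates were sonicated in SDS, and Bcr-Abl was immunoblotted with anti-Abl antibody.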
Chain of Ubiquitin carboxyl-terminal hydrolase 9X (Homo sapiens) (Q93008 whole entry): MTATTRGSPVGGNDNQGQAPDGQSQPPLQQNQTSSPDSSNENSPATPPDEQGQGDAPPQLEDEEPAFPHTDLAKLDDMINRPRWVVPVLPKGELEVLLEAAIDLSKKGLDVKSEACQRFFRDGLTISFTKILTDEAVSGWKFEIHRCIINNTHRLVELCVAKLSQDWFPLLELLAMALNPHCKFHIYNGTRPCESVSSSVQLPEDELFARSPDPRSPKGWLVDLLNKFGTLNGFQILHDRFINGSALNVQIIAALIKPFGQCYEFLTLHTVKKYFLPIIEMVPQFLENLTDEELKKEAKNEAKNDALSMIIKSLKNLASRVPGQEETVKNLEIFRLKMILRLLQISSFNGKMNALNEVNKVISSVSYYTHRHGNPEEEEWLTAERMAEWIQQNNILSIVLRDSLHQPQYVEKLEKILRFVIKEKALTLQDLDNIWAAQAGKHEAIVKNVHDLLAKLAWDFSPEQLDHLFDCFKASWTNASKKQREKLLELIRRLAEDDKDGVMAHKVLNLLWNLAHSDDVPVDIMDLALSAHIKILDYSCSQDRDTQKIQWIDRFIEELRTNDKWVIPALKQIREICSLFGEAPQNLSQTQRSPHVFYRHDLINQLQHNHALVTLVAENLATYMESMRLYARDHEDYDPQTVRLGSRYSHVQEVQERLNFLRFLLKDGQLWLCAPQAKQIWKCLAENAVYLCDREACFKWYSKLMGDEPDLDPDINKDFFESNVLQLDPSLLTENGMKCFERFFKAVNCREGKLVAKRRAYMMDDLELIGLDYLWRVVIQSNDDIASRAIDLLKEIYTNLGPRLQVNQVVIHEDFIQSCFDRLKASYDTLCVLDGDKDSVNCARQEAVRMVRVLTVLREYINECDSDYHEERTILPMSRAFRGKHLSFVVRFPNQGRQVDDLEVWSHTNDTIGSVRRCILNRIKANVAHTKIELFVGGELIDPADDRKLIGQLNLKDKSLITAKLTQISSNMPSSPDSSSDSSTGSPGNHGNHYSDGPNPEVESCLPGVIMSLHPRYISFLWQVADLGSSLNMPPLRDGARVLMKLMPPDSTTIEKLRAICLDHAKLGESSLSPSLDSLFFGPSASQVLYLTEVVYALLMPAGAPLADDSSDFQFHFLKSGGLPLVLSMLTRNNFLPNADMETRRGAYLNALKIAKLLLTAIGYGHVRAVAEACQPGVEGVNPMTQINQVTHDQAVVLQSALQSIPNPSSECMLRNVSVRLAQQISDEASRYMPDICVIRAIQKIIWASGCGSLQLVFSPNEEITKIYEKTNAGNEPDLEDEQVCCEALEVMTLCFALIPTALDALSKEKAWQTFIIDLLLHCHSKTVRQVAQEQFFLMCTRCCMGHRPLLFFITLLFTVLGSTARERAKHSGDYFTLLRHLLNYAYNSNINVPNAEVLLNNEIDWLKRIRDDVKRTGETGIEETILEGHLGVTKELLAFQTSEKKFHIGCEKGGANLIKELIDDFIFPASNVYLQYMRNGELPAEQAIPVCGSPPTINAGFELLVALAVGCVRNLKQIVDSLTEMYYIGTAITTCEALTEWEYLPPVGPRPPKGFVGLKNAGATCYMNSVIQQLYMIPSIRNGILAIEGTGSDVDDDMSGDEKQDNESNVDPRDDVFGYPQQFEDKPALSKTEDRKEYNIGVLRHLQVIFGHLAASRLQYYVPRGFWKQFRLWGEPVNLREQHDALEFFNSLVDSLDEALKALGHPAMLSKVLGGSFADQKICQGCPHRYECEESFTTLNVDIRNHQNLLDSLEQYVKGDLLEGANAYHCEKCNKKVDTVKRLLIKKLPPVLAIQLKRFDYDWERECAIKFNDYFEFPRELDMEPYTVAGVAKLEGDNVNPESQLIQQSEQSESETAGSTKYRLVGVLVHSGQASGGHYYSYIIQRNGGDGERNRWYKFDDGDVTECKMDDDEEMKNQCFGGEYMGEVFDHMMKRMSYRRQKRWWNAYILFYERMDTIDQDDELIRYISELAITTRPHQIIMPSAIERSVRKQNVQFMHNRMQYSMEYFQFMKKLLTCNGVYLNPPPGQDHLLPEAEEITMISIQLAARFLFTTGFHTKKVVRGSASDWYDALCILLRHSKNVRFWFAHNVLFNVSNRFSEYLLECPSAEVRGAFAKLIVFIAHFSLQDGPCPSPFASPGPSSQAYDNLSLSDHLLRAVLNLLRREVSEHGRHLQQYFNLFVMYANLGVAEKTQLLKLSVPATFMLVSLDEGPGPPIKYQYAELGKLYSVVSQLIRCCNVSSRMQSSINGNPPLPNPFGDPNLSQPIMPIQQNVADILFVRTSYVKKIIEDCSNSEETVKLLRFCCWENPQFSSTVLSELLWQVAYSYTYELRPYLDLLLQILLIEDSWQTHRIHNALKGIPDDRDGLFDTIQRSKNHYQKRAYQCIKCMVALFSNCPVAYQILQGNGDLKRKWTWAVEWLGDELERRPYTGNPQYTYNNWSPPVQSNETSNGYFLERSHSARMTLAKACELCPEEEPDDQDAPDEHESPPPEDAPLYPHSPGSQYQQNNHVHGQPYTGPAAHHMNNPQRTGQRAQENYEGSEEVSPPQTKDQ

The target is the same in experiment [9]. Nature of the experiment: Inhibition of recombinant His6-tagged USP9x catalytic domain (unknown origin) assessed as association constant using Ub-AMC as substrate by fluorescence assay.
For a further experiment, the system named is MCF7. Nature of the experiment: Cytotoxicity against human MCF7 cells assessed as decrease in cell viability treated every 24 hrs measured after 72 hrs by alamar blue assay. Type of experiment: functional, cell-based. The method in brief:
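MCF7 or B16/F10 cells dosed with compound every 24 h. Viable cells were quantified with Alamar Blue after 72 h.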
Background: Resazurin is reduced to fluorescent resorufin, in cell work by metabolically active cells.

The target of experiment [10] is Sentrin-specific protease 6 (Homo sapiens) (UniProt Q9GZR1). Briefly: Inhibition of recombinant His6-tagged SENP6 catalytic domain (628 to 1112 residues) (unknown origin) at 1 to 25 uM using SUMO2-modified RanGap1 as substrate preincubated for 30 mins followed by substrate addition and measured after 10 mins by Western blot analysis. A digest of the protocol: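 His6-SENP6 catalytic domain (aa 628-1112, 200 nM) treated with inhibitor 30 min at room temperature; SUMOylated His6-RanGap1 (aa 418-588, 3 μM) then added for 10 min at 37 °C; quenched in Laemmli buffer, SDS-PAGE, anti-His6 immunoblot.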
Chain of Sentrin-specific protease 6 (Homo sapiens) (Q9GZR1 whole entry, the tested form may be a part): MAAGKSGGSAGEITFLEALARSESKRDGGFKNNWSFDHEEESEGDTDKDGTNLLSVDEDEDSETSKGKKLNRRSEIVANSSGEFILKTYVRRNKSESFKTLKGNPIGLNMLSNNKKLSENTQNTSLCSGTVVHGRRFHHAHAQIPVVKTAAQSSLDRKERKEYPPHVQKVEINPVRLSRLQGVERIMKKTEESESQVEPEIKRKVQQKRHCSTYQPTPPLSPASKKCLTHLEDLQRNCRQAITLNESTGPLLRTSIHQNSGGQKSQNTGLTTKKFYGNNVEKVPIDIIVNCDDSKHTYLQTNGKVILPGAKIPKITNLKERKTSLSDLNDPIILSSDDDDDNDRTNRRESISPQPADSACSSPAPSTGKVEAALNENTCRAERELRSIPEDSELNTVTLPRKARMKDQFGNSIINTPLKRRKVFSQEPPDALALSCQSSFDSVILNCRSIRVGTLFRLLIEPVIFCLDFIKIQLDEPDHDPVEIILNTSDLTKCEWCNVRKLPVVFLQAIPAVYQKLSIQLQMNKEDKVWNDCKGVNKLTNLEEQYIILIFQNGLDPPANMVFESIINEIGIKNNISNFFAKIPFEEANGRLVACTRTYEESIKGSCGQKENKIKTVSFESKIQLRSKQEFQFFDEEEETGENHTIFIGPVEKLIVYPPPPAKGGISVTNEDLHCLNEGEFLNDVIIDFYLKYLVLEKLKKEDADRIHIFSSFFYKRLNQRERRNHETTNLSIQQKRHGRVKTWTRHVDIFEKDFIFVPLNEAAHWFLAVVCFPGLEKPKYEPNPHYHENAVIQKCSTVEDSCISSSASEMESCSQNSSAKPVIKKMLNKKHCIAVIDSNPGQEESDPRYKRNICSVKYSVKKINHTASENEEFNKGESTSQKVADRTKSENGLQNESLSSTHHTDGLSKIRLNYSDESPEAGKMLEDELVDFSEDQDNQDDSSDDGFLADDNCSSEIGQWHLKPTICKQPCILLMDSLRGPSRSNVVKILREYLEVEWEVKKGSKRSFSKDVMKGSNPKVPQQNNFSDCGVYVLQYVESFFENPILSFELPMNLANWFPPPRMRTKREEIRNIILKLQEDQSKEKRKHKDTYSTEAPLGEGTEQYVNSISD

The species entered for experiment [11] is Homo sapiens. Nature of the experiment: Inhibition of deubiquitinase in HEK293T cells expressing N-terminal HA-tagged ubiquitin assessed as stabilization of HMW-Ub proteins at 25 uM after 2 hrs by Western blot analysis. Format: cell-based.
The target of experiment [12] is Ubiquitin carboxyl-terminal hydrolase 9X (Homo sapiens) (UniProt Q93008). Briefly: Inhibition of recombinant human N-terminal His6-tagged USP9x assessed as association constant using Cy5-UbVME as substrate preincubated for 15 mins followed by substrate addition and measured after 7 mins by fluorescence assay.
For experiment [13], the species on record is Homo sapiens. Nature of the experiment: Inhibition of deubiquitinase in HEK293T cells expressing N-terminal HA-tagged ubiquitin assessed as stabilization of HMW-Ub proteins at 1 uM after 2 hrs by Western blot analysis. Type of experiment: cell-based.
The species entered for experiment [14] is Homo sapiens. Briefly: Inhibition of deubiquitinase in HEK293T cells expressing N-terminal HA-tagged ubiquitin assessed as stabilization of HMW-Ub proteins at 30 uM after 2 hrs by Western blot analysis. Format: cell-based. The method in brief:
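Lysate of HEK 293T cells expressing HA-ubiquitin, incubated with inhibitor or DMSO vehicle at 37 °C for up to 2 h. Reactions quenched with reducing Laemmli buffer. Remaining high-molecular-weight ubiquitinated proteins assessed by SDS-PAGE and anti-HA immunoblot, relative to DMSO control at time 0. Duplicate runs.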

The species named for experiment [15] is Homo sapiens. Briefly: Inhibition of deubiquitinase in HEK293T cells expressing N-terminal HA-tagged ubiquitin assessed as stabilization of HMW-Ub proteins by measuring half life at 250 uM after 2 hrs by Western blot analysis. Type of experiment: cell-based.

Calls of active or inactive are those of the source. The calls are words filed in the database; no cut-off is given here. Bounds are passed on as bounds.

In general, EC50 refers to the concentration that produces a half-maximal response.

Chain of Ubiquitin carboxyl-terminal hydrolase 7 (Homo sapiens) (Q93009 whole entry, looked up, the tested form may be a part): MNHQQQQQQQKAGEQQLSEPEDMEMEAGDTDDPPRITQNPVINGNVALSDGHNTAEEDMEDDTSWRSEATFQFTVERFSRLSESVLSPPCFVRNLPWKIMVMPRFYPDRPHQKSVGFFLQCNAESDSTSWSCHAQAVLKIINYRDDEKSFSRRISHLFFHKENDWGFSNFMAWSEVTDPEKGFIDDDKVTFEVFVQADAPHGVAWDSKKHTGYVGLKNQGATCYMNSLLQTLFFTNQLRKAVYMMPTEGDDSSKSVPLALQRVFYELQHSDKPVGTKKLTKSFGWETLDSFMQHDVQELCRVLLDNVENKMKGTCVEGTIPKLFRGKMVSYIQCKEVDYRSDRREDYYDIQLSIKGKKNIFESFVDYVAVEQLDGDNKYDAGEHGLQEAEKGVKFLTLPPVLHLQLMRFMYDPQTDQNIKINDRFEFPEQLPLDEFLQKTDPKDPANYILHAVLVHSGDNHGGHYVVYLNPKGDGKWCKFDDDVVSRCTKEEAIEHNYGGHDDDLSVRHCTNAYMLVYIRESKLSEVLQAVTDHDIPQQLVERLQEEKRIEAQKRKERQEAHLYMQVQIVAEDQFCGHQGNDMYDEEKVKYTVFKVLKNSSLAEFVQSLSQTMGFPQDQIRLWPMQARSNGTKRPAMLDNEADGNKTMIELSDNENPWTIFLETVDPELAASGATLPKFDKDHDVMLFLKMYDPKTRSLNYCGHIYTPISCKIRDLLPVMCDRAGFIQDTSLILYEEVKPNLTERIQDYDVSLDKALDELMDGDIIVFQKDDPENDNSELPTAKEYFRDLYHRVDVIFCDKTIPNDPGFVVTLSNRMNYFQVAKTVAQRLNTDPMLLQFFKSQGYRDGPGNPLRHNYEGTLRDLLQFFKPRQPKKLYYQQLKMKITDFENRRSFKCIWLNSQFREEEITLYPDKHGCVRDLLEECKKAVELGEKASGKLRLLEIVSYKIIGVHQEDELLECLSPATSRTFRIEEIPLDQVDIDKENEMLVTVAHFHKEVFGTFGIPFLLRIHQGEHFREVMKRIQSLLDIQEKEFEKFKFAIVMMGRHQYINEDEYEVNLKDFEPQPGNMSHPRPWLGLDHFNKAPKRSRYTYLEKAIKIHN

Take `NCc1ccc(OC(=O)Oc2ccccc2)cc1`: the T1/2 in the experiment filed under Homo sapiens [1] was over 0.5 h. The EC50 in experiment [2] is 250 µM; in experiment [3] it was 210 µM.
For `O=C(Oc1ccccc1)Oc1ccc(CNCc2ccc(Cl)cc2)cc1`, in experiment [3], the half-maximal effective concentration (EC50) amounted to 300 µM.
On to `O=C1/C(=C/c2ccc([N+](=O)[O-])cc2)CS(=O)(=O)C/C1=C\c1ccc([N+](=O)[O-])cc1`, for which the inhibition entry in the experiment listed under Homo sapiens [4] was “Active”.
With `NCc1ccc(OC(=O)Oc2cccc3ccccc23)cc1`, the inhibition result (at Papain (Carica papaya); in experiment [6]; with Ficin (Ficus carica)) was “inactive” each time. In addition, the values for the EC50 in experiment [5] and in experiment [3] were under 50 µM and 40 µM, respectively. Besides, the inhibition result (in the experiment on K562; in [8]) was “Active” throughout. In addition, the K entry in experiment [7] is “inactive”. For the same compound, in [9], the K amounted to 17 M⁻¹ s⁻¹.
For `Oc1ccc2ccccc2c1`, the outcome in the experiment on MCF7 was inactive.
`NCc1ccc(OC(=O)Oc2ccccc2Cl)cc1`: in experiment [3], the EC50 was determined as 60 µM.
Take `NCc1ccc(O)cc1`: in the experiment on MCF7, the outcome was inactive.
For `CC(C)(C)OC(=O)NCc1ccc(OC(=O)Oc2ccc3ccccc3c2)cc1`, the EC50 in experiment [3] was over 150 µM.
As for `N#CSc1cc(SC#N)c(N)nc1N`, the K in experiment [9] is 90 M⁻¹ s⁻¹.
With `NCc1ccc(OC(=O)Oc2ccc(Br)cc2)cc1`, the inhibition result (on Papain (Carica papaya); in [10]; in experiment [6]; in the experiment on Ficin (Ficus carica)) was “inactive” in each case. Moreover, the results for the 50% effective concentration (EC50) in experiment [2], in experiment [5] and in [3] were 40 µM, under 50 µM and 30 µM, respectively. Besides, the inhibition result (in the experiment on K562; in experiment [8]) was “Active” in each case. For the same compound, the K was 8 M⁻¹ s⁻¹ in experiment [7] and 6 M⁻¹ s⁻¹ in experiment [9].
Take `Cc1ccc(/C=C2\CNC/C(=C\c3ccc(C)cc3)C2=O)cc1`: the inhibition result in the experiment filed under Homo sapiens [11] was “Active”.
Consider `Cc1ccc(OC(=O)Oc2cccc(C)c2)cc1`, for which, in experiment [3], the EC50 was over 150 µM.
For the compound `CC(C)(C)OC(=O)NCc1ccc(OC(=O)Oc2ccc(Cl)cc2)cc1`, the EC50 in [3] was over 150 µM.
Still for that read-out and setting: the figure for `NCc1ccc(OC(=O)Cc2ccccc2)cc1` is over 150 µM.
With `COc1ccc(OC(=O)Oc2ccc(CN)cc2)cc1`, the EC50 in experiment [3] came to 260 µM.
`NCc1ccc(NC(=O)Oc2ccccc2)cc1`: in experiment [3], the EC50 was over 150 µM.
Same read-out and setting: the figure for `COc1ccc(OC(=O)Oc2cccc(OC)c2)cc1` is over 150 µM.
In the case of `NCc1ccc(OC(=O)Oc2ccc(F)cc2)cc1`, the EC50 in experiment [3] was found to be 300 µM.
As to `S=C=NCCc1ccccc1`, the K in experiment [12] is 150 M⁻¹ s⁻¹.
Consider `NCc1ccc(CC(=O)Oc2ccccc2)cc1`, for which the EC50 in [3] is over 150 µM.
On the same count and under the same terms, the result for `NCc1ccc(OC(=O)Nc2ccccc2)cc1` reads over 150 µM.
For the compound `CC(C)C[C@H](NC(=O)[C@H](Cc1ccccc1)NC(=O)c1cnccn1)B(O)O`, the inhibition entry in the experiment filed under Homo sapiens [13] is “inactive”.
As to `CC(C)(C)OC(=O)NCc1ccc(OC(=O)Oc2ccccc2)cc1`, the EC50 in experiment [3] is over 150 µM.
Regarding `O=C(Oc1ccccc1)Oc1ccccc1`, in experiment [3], the EC50 was over 150 µM.
On the same count and under the same terms, the result for `CC(C)COC(=O)Oc1ccc(CN)cc1` reads over 500 µM.
Regarding `CCC[C@H](NC(=O)/C(C#N)=C/c1cccc(Br)n1)c1ccccc1`, the K in experiment [7] was 66 M⁻¹ s⁻¹; in experiment [9], 50 M⁻¹ s⁻¹.
As for `CC(C)(C)CNCc1ccc(OC(=O)Oc2ccc3ccccc3c2)cc1`, in experiment [7], the K is 21 M⁻¹ s⁻¹. Also, the EC50 in experiment [3] stood at 30 µM. In [9], the K entry was “inactive”.
For the compound `Cc1cc(C(=O)CN2CCCC2)c(C)n1-c1ccc(F)cc1`, the inhibition result in the experiment filed under Homo sapiens [14] is “Active”.
Take `NCc1ccc(OC(=O)Oc2ccc(Cl)cc2)cc1`: the inhibition result (on Papain (Carica papaya); in [10]; in [6]; in the experiment on Ficin (Ficus carica)) was “inactive” throughout. Also, the results for the concentration giving a half-maximal response (EC50) in experiment [2], in [5] and in experiment [3] were 50 µM, under 50 µM and 30 µM, respectively. Also, the inhibition entry (with K562; in [8]) was “Active” each time. Further, the K in experiment [7] worked out at 13 M⁻¹ s⁻¹; in [9], 18 M⁻¹ s⁻¹. The T1/2 in the experiment listed under Homo sapiens [15] was over 6 h.
Take `C=CC(=O)N1C/C(=C\c2ccc([N+](=O)[O-])cc2)C(=O)/C(=C/c2ccc([N+](=O)[O-])cc2)C1`: the K in experiment [9] was 140 M⁻¹ s⁻¹.
Consider `CC(C)CNCc1ccc(OC(=O)Oc2ccc3ccccc3c2)cc1`, for which the EC50 in [3] is 70 µM.
On the same count and under the same terms, the figure for `Cc1ccc(OC(=O)Oc2ccc(CN)cc2)cc1` is 250 µM.

(Values after ChEMBL document CHEMBL4371052, “Diarylcarbonates are a new class of deubiquitinating enzyme inhibitor” (Bioorg Med Chem Lett, 2019).)
